ChEMBL document CHEMBL1629548, “In vitro activities of tigecycline against clinical isolates of Aeromonas, Vibrio, and Salmonella species in Taiwan” (2008)
Converted amounts (≈) assume the structure as drawn.

Key:
[1] = Antimicrobial activity against Salmonella serotype Choleraesuis assessed as percent tetracyclin-resistant isolate at 1 to >128 ug/ml by broth microdilution method; type: functional, Salmonella enterica subsp. enterica serovar Choleraesuis
Outline: (§1)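 Tetracycline MICs for clinical isolates were determined by broth microdilution over 0.03 to 128 μg/ml. The reported value is the rate of isolates not susceptible to tetracycline for each species or serogroup.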

[2] = system: Vibrio; test: Antimicrobial activity against tetracycline-susceptible Vibrio sp. Isolate by broth microdilution method; type: functional
Outline: (§2)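 Clinical isolates from Taiwan; tigecycline and tetracycline MICs by broth microdilution per CLSI guidelines, tested over 0.03 μg/ml to 128 μg/ml; a control strain was included.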

[3] = system: Salmonella; test: Antimicrobial activity against Salmonella serogroup O8 assessed as percent tetracyclin-resistant isolate at 1 to >128 ug/ml by broth microdilution method; type: functional; outline: as §1
[4] = system: Salmonella; test: Antimicrobial activity against Salmonella serogroup O9 assessed as percent tetracyclin-resistant isolate at 1 to >128 ug/ml by broth microdilution method; type: functional; outline: as §1
[5] = system: Vibrio cholerae; test: Antimicrobial activity against Vibrio cholerae non-O1 assessed as percent tetracyclin-resistant isolate at 0.12 to 16 ug/ml by broth microdilution method; type: functional
[6] = system: Salmonella typhimurium; test: Antimicrobial activity against Salmonella serotype Typhimurium assessed as percent tetracyclin-resistant isolate at 1 to >128 ug/ml by broth microdilution method; type: functional, Salmonella enterica subsp. enterica serovar Typhimurium; outline: as §1
[7] = system: Aeromonas sp.; test: Antimicrobial activity against tetracycline-susceptible Aeromonas sp. isolate by broth microdilution method; type: functional; outline: as §2
[8] = system: Aeromonas hydrophila; test: Antimicrobial activity against Aeromonas hydrophila by broth microdilution method; type: functional; outline: as §2
[9] = system: Vibrio; test: Antimicrobial activity against tetracycline-nonsusceptible Vibrio sp. Isolate by broth microdilution method; type: functional; outline: as §2
[10] = system: Salmonella; test: Antimicrobial activity against Salmonella serogroup O9 by broth microdilution method; type: functional; outline: as §2
[11] = system: Salmonella; test: Antimicrobial activity against Salmonella serogroup O8 by broth microdilution method; type: functional; outline: as §2
[12] = system: Aeromonas caviae; test: Antimicrobial activity against tigecycline-intermediate Aeromonas caviae isolate by broth microdilution method; type: functional; outline: as §2
[13] = system: Aeromonas hydrophila; test: Antimicrobial activity against Aeromonas hydrophila assessed as percent tetracyclin-resistant isolate at 0.25 to >16 ug/ml by broth microdilution method; type: functional; outline: as §1
[14] = system: Salmonella; test: Antimicrobial activity against tetracycline-nonsusceptible Salmonella sp. Isolate by broth microdilution method; type: functional; outline: as §2
[15] = system: Aeromonas caviae; test: Antimicrobial activity against Aeromonas caviae by broth microdilution method; type: functional; outline: as §2
[16] = system: Aeromonas sobria; test: Antimicrobial activity against Aeromonas sobria assessed as percent tetracyclin-resistant isolate at 0.25 to >16 ug/ml by broth microdilution method; type: functional; outline: as §1
[17] = system: Salmonella; test: Antimicrobial activity against Salmonella serogroup O7 by broth microdilution method; type: functional; outline: as §2
[18] = Antimicrobial activity against Salmonella serotype Choleraesuis by broth microdilution method; type: functional, Salmonella enterica subsp. enterica serovar Choleraesuis; conditions: Salmonella enterica
Outline: (§3)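 Tigecycline MICs for clinical isolates (Taiwan) were determined by broth microdilution over 0.03 to 128 μg/ml. A control strain was included, and its MICs had to fall within the recommended range. Susceptible, intermediate and resistant categories were assigned from the MICs using US FDA and EUCAST breakpoints.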

[19] = system: Salmonella typhimurium; test: Antimicrobial activity against Salmonella serotype Typhimurium by broth microdilution method; type: functional, Salmonella enterica subsp. enterica serovar Typhimurium; conditions: Salmonella enterica; outline: as §2
[20] = system: Aeromonas sobria; test: Antimicrobial activity against Aeromonas sobria by broth microdilution method; type: functional; outline: as §2
[21] = system: Aeromonas caviae; test: Antimicrobial activity against Aeromonas caviae assessed as percent tetracyclin-resistant isolate at 0.25 to >16 ug/ml by broth microdilution method; type: functional; outline: as §1
[22] = system: Aeromonas sp.; test: Antimicrobial activity against tetracycline-nonsusceptible Aeromonas sp. isolate by broth microdilution method; type: functional; outline: as §2
[23] = system: Salmonella; test: Antimicrobial activity against Salmonella serogroup O7 assessed as percent tetracyclin-resistant isolate at 1 to >128 ug/ml by broth microdilution method; type: functional; outline: as §1
[24] = system: Vibrio cholerae; test: Antimicrobial activity against Vibrio cholerae non-O1 by broth microdilution method; type: functional; outline: as §3
[25] = system: Salmonella; test: Antimicrobial activity against tetracycline-susceptible Salmonella sp. Isolate by broth microdilution method; type: functional; outline: as §2
[26] = system: Aeromonas sobria; test: Antimicrobial activity against Aeromonas sobria assessed as susceptibility level by disk diffusion method; type: functional
Outline: (§4)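 Cefotaxime and ciprofloxacin susceptibility taken from routine clinical laboratory reports; disk diffusion per CLSI guidelines.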

[27] = system: Aeromonas hydrophila; test: Antimicrobial activity against Aeromonas hydrophila assessed as susceptibility level by disk diffusion method; type: functional; outline: as §4
[28] = system: Aeromonas caviae; test: Antimicrobial activity against Aeromonas caviae assessed as susceptibility level by disk diffusion method; type: functional; outline: as §4

For `CN(C)[C@@H]1C(O)=C(C(N)=O)C(=O)[C@@]2(O)C(O)=C3C(=O)c4c(O)cccc4[C@@](C)(O)[C@H]3C[C@@H]12` [TETRACYCLINE], the Activity [1] was 84%, the MIC [2] was no more than 4 µg/mL and the Activity [3] was 71%. It also gave an Activity [4] of 16%, an Activity [5] of 8% and an Activity [6] of 65%. The MIC [7] was no more than 4 µg/mL, the MIC90 [8] was 16 µg/mL (≈ 36 µM) and the MIC [9] was no less than 8 µg/mL. For the same compound, the MIC90 [10] was greater than 128 µg/mL, the MIC90 [11] was greater than 128 µg/mL and the MIC [12] was greater than 128 µg/mL. It also gave an Activity [13] of 36%, an MIC [14] of no less than 8 µg/mL and an MIC90 [15] of 16 µg/mL (≈ 36 µM). It also gave an Activity [16] of 57%, an MIC90 [17] greater than 128 µg/mL and an MIC90 [18] greater than 128 µg/mL. For the same compound, the MIC90 [19] was greater than 128 µg/mL, the MIC90 [20] was 16 µg/mL (≈ 36 µM) and the Activity [21] was 37%. For the same compound, the MIC [22] was no less than 8 µg/mL, the Activity [23] was 38% and the MIC90 [24] was 1 µg/mL (≈ 2.25 µM). The MIC [25] was no more than 4 µg/mL.

`CO/N=C(\C(=O)N[C@@H]1C(=O)N2C(C(=O)O)=C(COC(C)=O)CS[C@H]12)c1csc(N)n1` [CEFOTAXIME] showed an Activity [26] of 95%, an Activity [27] of 79% and an Activity [28] of 73%.
